Experiments:
Assay type in all cases: functional, cell-based
HT-29 = assay: Concentration required to kill 50 % of human colon cancer cell line HT-29
Procedure, shortened: (§1)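 MTT assay. Cells at 2500–30,000/well were preincubated 24 h at 37 C, 5% CO2. Fourfold dilutions of compound in 10% DMSO were added, in duplicate, and exposure ran 72 h at 37 C. MTT was then added for 1–4 h, formazan was dissolved in 10% SDS (pH 5.5) overnight, and OD was read at 540 nm. Survival was calculated versus control wells, with IC50 from dose–response curves.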

PC-3 = assay: Concentration required to kill 50 % of human prostate cancer PC3 cells; procedure, shortened: as §1
K562 [1] = assay: Concentration required to kill 50 % of human paclitaxel-resistant subline of K562 cells (K-562-Tax); procedure, shortened: as §1
CCRF-CEM = assay: Concentration required to kill 50 % of human T-lymphoblastic leukemia cell line (CEM); procedure, shortened: as §1
K562 [2] = assay: Concentration required to kill 50 % of human chronic myelogenous leukemia cell line K562; procedure, shortened: as §1
SK-MEL-2 = assay: Concentration required to kill 50 % of human melanoma SK-MEL2 cells; procedure, shortened: as §1
[3] = Homo sapiens, HT-29, read-out: IC50
[4] = Homo sapiens, PC-3, read-out: IC50
[5] = Homo sapiens, K562, read-out: IC50
[6] = Homo sapiens, CCRF-CEM, read-out: IC50
[7] = Homo sapiens, SK-MEL-2, read-out: IC50

| SMILES | IC50 (HT-29; [3]) [µM] | IC50 (PC-3; [4]) [µM] | IC50 (K562 [1]; [5]) [µM] | IC50 (CCRF-CEM; [6]) [µM] | IC50 (K562 [2]; [5]) [µM] | IC50 (SK-MEL-2; sk-mel-2) [uM l-1] | IC50 (SK-MEL-2; [7]) [µM] | IC50 (HT-29; ht-29) [uM l-1] | IC50 (PC-3; pc-3) [uM l-1] | IC50 (K562 [1]; k562) [uM l-1] | IC50 (CCRF-CEM; ccrf-cem) [uM l-1] | IC50 (K562 [2]; k562) [uM l-1] |
| --- | --- | --- | --- | --- | --- | --- | --- | --- | --- | --- | --- | --- |
| CC(C)C1=C2C3CCC4[C@@]5(C)CC[C@H](O)C(C)(C)C5CC[C@@]4(C)[C@]3(C)CC[C@@]2(C(=O)OCc2ccccc2)CC1=O (some centres not stated) | 21 | 37 | 28 | 26 | 27 | 156 |  |  |  |  |  |  |
| COC(=O)[C@@]12CC[C@]3(C)C(CCC4[C@@]5(C)CC[C@H](OC(C)=O)C(C)(C)C5CC[C@]43C)C1=C(C(C)C)C(=O)C2=O (some centres not stated) | 33 | 34 | 36 | 16 | 29 |  | 87 |  |  |  |  |  |
| CC(=O)O[C@H]1CC[C@@]2(C)C(CC[C@]3(C)C2CCC2C4=C(C(C)C)C(=O)C[C@]4(CO)CC[C@]23C)C1(C)C (some centres not stated) | 33 | 39 | 35 | 28 | 37 |  | 84 |  |  |  |  |  |
| CCOC(=O)[C@@]12CC[C@]3(C)C(CCC4[C@@]5(C)CC[C@H](OC(C)=O)C(C)(C)C5CC[C@]43C)C1=C(C(C)C)C(=O)C2 (some centres not stated) |  |  |  |  | 59 | 216 |  | 224 | 244 | 206 | 102 |  |
| CC(C)C1=C2C3CCC4[C@@]5(C)CC[C@H](O)C(C)(C)C5CC[C@@]4(C)[C@]3(C)CC[C@@]2(C(=O)O)CC1=O (some centres not stated) | 33 | 40 | 34 | 29 | 30 | 160 |  |  |  |  |  |  |
| COC(=O)[C@@]12CC[C@]3(C)C(CCC4[C@@]5(C)CC[C@H](O)C(C)(C)C5CC[C@]43C)C1=C(C(C)C)C(=O)C2 (some centres not stated) | 38 | 38 | 36 | 26 | 38 |  | 80 |  |  |  |  |  |
| CC(=O)OC[C@@]1(C(=O)O)CC[C@]2(C)C(CCC3[C@@]4(C)CC[C@H](OC(=O)CCl)C(C)(C)C4CC[C@]32C)C1=O (some centres not stated) | 3.6 | 2.3 | 0.4 | 1 | 0.2 |  | 1.3 |  |  |  |  |  |
| C=C1CC[C@]2(C)C(CCC3[C@@]4(C)CC[C@H](OC(C)=O)C(C)(C)C4CC[C@]32C)C1=O (some centres not stated) |  |  | 1.1 |  | 0.4 |  | 2.1 | 129 | 143 |  | > 250 |  |
| CC(=O)OC[C@@]12CC[C@]3(C)C(CCC4[C@@]5(C)CC[C@H](OC(=O)CCl)C(C)(C)C5CC[C@]43C)C1=C(C(C)C)C(=O)OC2=O (some centres not stated) |  |  |  |  |  | 121 |  | 216 | 250 | 220 | 162 | 181 |
| CC(C)C1=C2C3CCC4[C@@]5(C)CC[C@H](O)C(C)(C)C5CC[C@@]4(C)[C@]3(C)CC[C@@]2(CO)CC1=O (some centres not stated) |  |  |  |  |  | > 250 |  | > 250 | > 250 | > 250 | > 250 | > 250 |
| CC(=O)OC[C@@]12CC[C@]3(C)C(CCC4[C@@]5(C)CC[C@H](OC(=O)CCl)C(C)(C)C5CC[C@]43C)C1=C(C(C)C)C(=O)C2 (some centres not stated) |  |  | 97 | 44 |  | 229 |  | 110 | 242 |  |  | 110 |
| CC(=O)O[C@H]1CC[C@@]2(C)C(CC[C@]3(C)C2CCC2C4=C(C(C)C)C(=O)C[C@]4(C(=O)OCc4ccccc4)CC[C@]23C)C1(C)C (some centres not stated) |  |  |  |  |  | 250 |  | 250 | 250 | 250 | 250 | 245 |
| CCOC(=O)[C@@]12CC[C@]3(C)C(CCC4[C@@]5(C)CC[C@H](OC(C)=O)C(C)(C)C5CC[C@]43C)C1=C(C(C)C)C(=O)C2=O (some centres not stated) | 93 | 87 |  | 38 | 59 | 148 |  |  |  | 130 |  |  |
| CC(=O)OC[C@@]12CC[C@]3(C)C(CCC4[C@@]5(C)CC[C@H](OC(C)=O)C(C)(C)C5CC[C@]43C)C1=C(C(C)C)C(=O)C2 (some centres not stated) |  |  |  |  |  | > 250 |  | > 250 | > 250 | > 250 | > 250 | > 250 |
| CC(=O)OC[C@@]12CC[C@]3(C)C(CCC4[C@@]5(C)CC[C@H](OC(=O)CCl)C(C)(C)C5CC[C@]43C)C1=C(C(C)C)C(=O)C2=O (some centres not stated) |  |  |  |  |  | 170 |  | > 250 | 208 | > 250 | 242 | 231 |
| CCOC(=O)[C@@]12CC[C@]3(C)C(CCC4[C@@]5(C)CC[C@H](O)C(C)(C)C5CC[C@]43C)C1=C(C(C)C)C(=O)C2 (some centres not stated) | 13 | 33 | 19 | 18 | 17 |  | 80 |  |  |  |  |  |
| COC(=O)[C@@]12CC[C@]3(C)C(CCC4[C@@]5(C)CC[C@H](O)C(C)(C)C5CC[C@]43C)C1=C(C(C)C)C(=O)C2=O (some centres not stated) | 54 | 72 | 46 | 44 | 35 | 138 |  |  |  |  |  |  |
| COC(=O)[C@@]12CC[C@]3(C)C(CCC4[C@@]5(C)CC[C@H](OC(C)=O)C(C)(C)C5CC[C@]43C)C1=C(C(C)C)C(=O)C2 (some centres not stated) |  |  | 96 | 44 | 34 | 165 |  | 149 | 246 |  |  |  |
| CCOC(=O)[C@@]12CC[C@]3(C)C(CCC4[C@@]5(C)CC[C@H](O)C(C)(C)C5CC[C@]43C)C1=C(C(C)C)C(=O)C2=O (some centres not stated) |  |  | 85 |  |  | 140 |  | 176 | 165 |  | 210 | 239 |
| CC(=O)OC[C@@]12CC[C@]3(C)C(CCC4[C@@]5(C)CC[C@H](O)C(C)(C)C5CC[C@]43C)C1=C(C(C)C)C(=O)C2 (some centres not stated) | 93 |  | 59 |  | 39 |  | 85 |  | 163 |  | 250 |  |
| CC(=O)O[C@H]1CC[C@@]2(C)C(CC[C@]3(C)C2CCC2C4=C(C(C)C)C(=O)C[C@]4(C(=O)O)CC[C@]23C)C1(C)C (some centres not stated) |  |  |  |  |  | 128 |  | 149 | 117 | > 250 | > 250 | > 250 |
| C=C(C)[C@@H]1CC[C@]2(CO)CC[C@]3(C)[C@H](CC[C@@H]4[C@@]5(C)CC[C@H](O)C(C)(C)[C@@H]5CC[C@]43C)[C@@H]12 [BETULIN] |  |  |  |  |  | > 250 |  | > 250 | > 250 | > 250 | > 250 | > 250 |

— ChEMBL document CHEMBL1141042, “Correlation of cytotoxic activity of betulinines and their hydroxy analogues” (Bioorg Med Chem Lett, 2005)
